{"data": "Experimental data gathered from unrelated publications", "note": "Protocols differ between the studies behind these lines."}
{"Structure (SMILES)": "CC(C)C[C@H](NC(=O)[C@H](CCc1ccccc1)NC(=O)CN1CCOCC1)C(=O)N[C@@H](Cc1ccccc1)C(=O)N[C@@H](CC(C)C)C(=O)[C@@]1(C)CO1", "test system": "PBS", "setting": "24 h, pH 7.4, 37 °C", "solubility": "1.56 µM"}
{"Structure (SMILES)": "COc1cccc(OC)c1-c1cc(C(=O)N[C@@H](CC(C)C)C(=O)O)nn1-c1ccnc2cc(Cl)ccc12", "test system": "aqueous buffer", "setting": "pH 6.2", "solubility": "> 155 µg/mL"}
{"Structure (SMILES)": "Brc1cccc2c(NCc3ccccc3)nc(NCc3ccccc3)nc12", "test system": "aqueous buffer", "setting": "pH 6.2", "solubility": "0.13 µg/mL"}
{"Structure (SMILES)": "COC(=O)Nc1nc2cc(C(=O)c3ccc(F)cc3)ccc2[nH]1", "test system": "water", "setting": "24 h", "solubility": "< 1 µg/mL"}
{"Structure (SMILES)": "COc1cccc2c(NCc3ccccc3)nc(NCc3ccccc3)nc12", "test system": "aqueous buffer", "setting": "pH 6.2", "solubility": "1 µg/mL"}
{"Structure (SMILES)": "CN1CCN(CC2CCN(c3nccc4[nH]c(-c5cccc(OCCN)c5)nc34)CC2)CC1", "test": "shake flask", "test system": "aqueous buffer", "setting": "pH 6.5", "solubility": "> 200 µM"}
{"Structure (SMILES)": "CCOc1ccc2cc(-c3nn(C(C)C)c(N)c3C(N)=O)cnc2c1", "test system": "PBS", "setting": "pH 6.5, 25 °C", "solubility": "99 µM"}
{"Structure (SMILES)": "O=C(Nc1cc(F)c(F)c(F)c1)c1ccc(F)c(S(=O)(=O)NCc2cccc(B(O)O)c2)c1", "test system": "aqueous buffer", "setting": "pH 7.4", "solubility": "427 µg/mL"}
{"Structure (SMILES)": "CN1CCN([C@H]2CC[C@H](Nc3nccc4[nH]c(-c5cc(F)cc(F)c5)nc34)CC2)CC1", "test": "shake flask", "test system": "aqueous buffer", "setting": "pH 6.5", "solubility": "> 200 µM"}
{"Structure (SMILES)": "Cl.Clc1ccc2c(nc(N3CCNCC3)n2Cc2ccccc2)c1-c1ccccc1", "test": "shake flask", "test system": "aqueous buffer", "setting": "20 h, pH 6.5, 25 °C", "solubility": "195 µM"}
{"Structure (SMILES)": "CCCCCCCCO", "test system": "PBS", "setting": "48 h, pH 7.4, 25 °C", "solubility": "6000 µM"}
{"Structure (SMILES)": "CSc1nc2nc(C)cc(Nc3ccc(S(F)(F)(F)(F)F)cc3)n2n1", "test": "nephelometry", "test system": "aqueous buffer", "setting": "pH 6.5", "solubility": "7.8 to 15 µM"}
{"Structure (SMILES)": "O=C(Nc1ccc(S(=O)(=O)N2CCC(Cl)CC2)cc1)c1ccc([N+](=O)[O-])o1", "test system": "aqueous buffer", "setting": "pH 6.2", "solubility": "9.2 µM"}
{"Structure (SMILES)": "CCCN(C)Cc1cc(-c2[nH]c3cccc(F)c3c(=O)c2C)ccc1Cc1ccc(OC(F)(F)F)cc1", "test system": "PBS", "setting": "pH 7.4", "solubility": "< 0.2 µM"}
{"Structure (SMILES)": "CCOc1ccc2cc(-c3nn(CC4CC4)c(N)c3C(N)=O)ccc2n1", "test system": "PBS", "setting": "pH 6.5, 25 °C", "solubility": "10.9 µM"}
{"Structure (SMILES)": "Cc1cccc(C(=O)Nc2cccc(NC(=O)c3ccccc3)c2)c1", "test system": "PBS", "setting": "pH 7.4", "solubility": "0.82 µM"}
{"Structure (SMILES)": "N=C(N)NCc1ccc(NC(=O)C23CCC(C(=O)Nc4ccc(C5=CCN(C(=N)N)CC5)cc4)(CC2)CC3)cc1", "test": "shake flask", "test system": "aqueous buffer", "setting": "pH 7.4", "solubility": "46 µg/mL"}
{"Structure (SMILES)": "[Br-].c1ccc(-c2n(Cc3ccc4ccccc4c3)cc[n+]2Cc2ccc3ccccc3c2)cc1", "test system": "water", "solubility": "< 500 µg/mL"}
{"Structure (SMILES)": "Fc1ccc(-c2nc3c(N4CCCN(CC5CC5)CC4)nccc3[nH]2)cc1F", "test": "shake flask", "test system": "aqueous buffer", "setting": "pH 6.5", "solubility": "> 200 µM"}
{"Structure (SMILES)": "NC(=O)c1ccc(N(Cc2ccc(C3CCCCC3)cn2)C(=O)[C@H]2CCN2S(=O)(=O)c2c(F)c(F)c(F)c(F)c2F)cc1O", "test system": "simulated gastric fluid", "solubility": "107 µg/mL"}
{"Structure (SMILES)": "Cc1c(F)cccc1NC(=O)Nc1ccc(Cl)c(S(=O)(=O)[C@H]2CCCNC2)c1O", "test system": "aqueous buffer", "setting": "4 h, pH 3", "solubility": "161 µg/mL"}
{"Structure (SMILES)": "COc1cc(F)c(S(=O)(=O)N2CCN(S(=O)(=O)c3cccc(N)c3)CC2)c(F)c1", "test system": "aqueous buffer", "solubility": "< 0.4 µg/mL"}
{"Structure (SMILES)": "O=C(O)Cc1ccccc1Nc1c(Cl)cccc1Cl", "test system": "PBS", "setting": "pH 7.4", "solubility": "1940 µg/mL"}
{"Structure (SMILES)": "Cc1c(F)cccc1Nc1nc(NCc2ccccc2)c2ccccc2n1", "test system": "aqueous buffer", "setting": "pH 7.4", "solubility": "< 0.01 µg/mL"}
{"Structure (SMILES)": "O=C(c1ccccn1)N(Cc1cccs1)C1(C(=O)NC2CCCCC2)CCCCC1", "test system": "aqueous buffer", "setting": "pH 7.4", "solubility": "6.5 µg/mL"}
{"Structure (SMILES)": "Cc1ccc(F)cc1Nc1nc(NCc2ccccc2)c2ccccc2n1", "test system": "aqueous buffer", "setting": "pH 7.4", "solubility": "0.04 µg/mL"}
{"Structure (SMILES)": "COCCc1nc2nc(C)cc(Nc3ccc(C(F)(F)F)cc3)n2n1", "test": "nephelometry", "test system": "aqueous buffer", "setting": "pH 6.5", "solubility": "71 to 140 µM"}
{"Structure (SMILES)": "Cl.NC1CCN(c2nc3cc(Cl)ccc3n2Cc2ccccc2)CC1", "test": "shake flask", "test system": "aqueous buffer", "setting": "20 h, pH 6.5, 25 °C", "solubility": "> 150 µM"}
{"Structure (SMILES)": "c1ccc(CNc2nc(N3CCOc4ccccc43)nc3ccccc23)cc1", "test system": "aqueous buffer", "setting": "pH 5", "solubility": "25.2 µg/mL"}
{"Structure (SMILES)": "COc1ccc(N2CCN(CCCNC(=O)Cn3c(=O)c4cccn4c4c(C)ccnc43)CC2)cc1", "test system": "aqueous buffer", "setting": "pH 7.4", "solubility": "12.4 µg/mL"}
{"Structure (SMILES)": "Clc1cccc(Nc2nc(NCc3cccc(Br)c3)c3ccccc3n2)c1", "test system": "aqueous buffer", "setting": "pH 6.2", "solubility": "0.02 µg/mL"}
{"Structure (SMILES)": "COc1cc2ncnc3c2cc1OCCOCCOc1cc(F)c(Cl)cc1N3", "test": "HPLC", "test system": "aqueous buffer", "setting": "24 h", "solubility": "0.131 to 0.174 µg/mL"}
{"Structure (SMILES)": "COc1c(N2CCNC(C)C2)c(F)cc2c(=O)c(C(=O)NCCCN(C)C)cn(C3CC3)c12 (racemic)", "test system": "water", "solubility": "72000 µM"}
{"Structure (SMILES)": "CC(C)(C)n1nc(-c2ccc3nc(OC4CC4)ccc3c2)c(C(N)=O)c1N", "test system": "PBS", "setting": "pH 6.5, 25 °C", "solubility": "96.3 µM"}
{"Structure (SMILES)": "O=C(NCCN1CCCC1)c1cc(-c2ccc(CN3CCOCC3)cc2)nc2ccc(F)cc12.O=C(O)C=CC(=O)O", "test system": "simulated gastric fluid", "setting": "pH 2, 37 °C, acidic", "solubility": "> 6490 µM"}
{"Structure (SMILES)": "COCCc1nc2nc(C)cc(Nc3ccc(S(F)(F)(F)(F)F)cc3)n2n1", "test": "nephelometry", "test system": "aqueous buffer", "setting": "pH 6.5", "solubility": "31 to 62 µM"}
{"Structure (SMILES)": "COC(=O)c1ccc2c(c1)nc(C1CCNCC1)n2Cc1ccccc1", "test": "shake flask", "test system": "aqueous buffer", "setting": "20 h, pH 6.5, 25 °C", "solubility": "200 µM"}
{"Structure (SMILES)": "CCOc1ccc2cc(-c3nn(C(C)C)c(N)c3C(N)=O)ccc2n1", "test system": "PBS", "setting": "pH 6.5, 25 °C", "solubility": "> 100 µM"}
{"Structure (SMILES)": "CN(C)C1CN(Cc2ccc(NC(=O)c3ccc(OCCCl)c([N+](=O)[O-])c3)cc2C(F)(F)F)C1", "test": "HPLC", "test system": "water", "setting": "1 h", "solubility": "< 5 µg/mL"}
{"Structure (SMILES)": "CC(=O)c1cccc(OCc2cc(C(=O)N(C)[C@@H](C)c3ccccn3)no2)c1", "test system": "PBS", "solubility": "96 µM"}
{"Structure (SMILES)": "O=C(O)c1ccccc1O", "test system": "PBS", "setting": "pH 7.4", "solubility": "7700 µg/mL"}
{"Structure (SMILES)": "CCCn1nc(C(=O)N2CCCCC2)c2c1CCC(N(C)Cc1ccc(F)cc1)C2 (stereo not drawn)", "test system": "PBS", "setting": "16 h, pH 7.4", "solubility": "2420 µM"}
{"Structure (SMILES)": "Brc1cccc(Nc2nc(NCc3ccccc3)c3ccccc3n2)c1", "test system": "aqueous buffer", "setting": "pH 5", "solubility": "0.03 µg/mL"}
{"Structure (SMILES)": "COc1cc(OC)cc(N(CCNC(C)C)c2ccc3ncc(-c4cnn(C)c4)nc3c2)c1", "test system": "aqueous buffer", "setting": "pH 6.79", "solubility": "6820 µg/mL"}
{"Structure (SMILES)": "Cc1cc(Nc2ccc(C(F)(F)F)cc2)n2nc(C3CC3)nc2n1", "test": "nephelometry", "test system": "aqueous buffer", "setting": "pH 6.5", "solubility": "38 to 75 µM"}
{"Structure (SMILES)": "COCCOCCOCc1n(Cc2ccc3ccccc3n2)c2ccccc2[n+]1Cc1ccc2ccccc2n1.[Cl-]", "test system": "water", "solubility": "> 40000 µg/mL"}
{"Structure (SMILES)": "c1ccc(CNc2nc(N3CCNc4ccccc43)nc3ccccc23)cc1", "test system": "aqueous buffer", "setting": "pH 5", "solubility": "> 36 µg/mL"}
{"Structure (SMILES)": "Clc1ccc2c(nc(N3CCNCC3)n2Cc2ccccc2)c1Br", "test": "shake flask", "test system": "aqueous buffer", "setting": "20 h, pH 6.5, 25 °C", "solubility": "50 µM"}
